# Compounds with a hit are over-represented: about 2.2% of the library has one in this group of screens.
# Ba/F3 V617F tox = lowers viability of Ba/F3 cells expressing EpoR and JAK2V617F | inhibition, % at 5.6 µM | ATP luminescence | AID 1446 | actives 1.1% (n = 220,000);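 active = inhibition above the campaign mean plus 3 SD over all tested compounds, cut at about 24% in these data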;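 also: cytokine-independent growth of Ba/F3 cells driven by EpoR plus mutant JAK2; 0% = DMSO-treated cells and 100% = JAK inhibitor I control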
# IEC-6 cytotox = counter-screen for KLF5 inhibitors: cytotoxicity in IEC-6 cells | IEC-6 cytotoxicity, luminescence viability | inhibition, % at 5 µM | actives 0.78% (n = 290,000);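 also: 0% = plate median of test compound wells and 100% = cytotoxic reference compound wells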
# bCat nuc transl = alters nuclear translocation of beta-catenin in HeLa cells; immunofluorescence imaging; nuclear translocation activity, % at 5 µM; actives 0.3% (n = 190,000);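 active = nuclear translocation activity above 50% at 5 µM, with a well cell count of 50 or more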;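 also: per-cell ratio of nuclear to cytoplasmic median beta-catenin stain intensity; plate controls were DMSO negative control for no effect and GSK-3 inhibitor IX positive control for full effect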
#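 Test system: human HeLa cell line; Doses: 5 µM primary, 0.02–20 µM confirmation; Incubation: 24 h compound exposure, 37°C; Detection: beta-catenin immunofluorescence imaging with DAPI; Read-out: beta-catenin nuclear/cytoplasmic ratio, % activation.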
# MT stabilize HCS = microtubule stabilizers in HeLa cells. AID 2205. HeLa tubulin immunostaining HCS, 24 h; share of cells brighter than vehicle mean+2SD. actives 0.83% (n = 200,000). % tubulin-high responders, % at 10 µM;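 active = plate Z-score above 3 for both tubulin-high and condensed-nucleus cell shares, with cell loss under 80%, at 10 µM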;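 also: anti alpha tubulin signal scored within the nucleus-defined area of each cell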
# BaF3 tox = counter-screen for JAK2V617F inhibitors: parental Ba/F3 viability inhibitors; inhibition, % at 5.6 µM; CellTiter-Glo ATP luminescence; AID 1486; actives 1.1% (n = 220,000);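 active = inhibition above a per-campaign cutoff, the mean inhibition of all tested compounds plus 3 SD, cut at about 27% in these data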;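 also: 0% = DMSO wells and 100% = JAK Inhibitor I control wells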
# APP transl inh = APP translation inhibition | SH-SY5Y APP 5'UTR-luciferase reporter, luminescence | inhibition, % at 2 µM | actives 0.82% (n = 190,000);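 active = inhibition above a set limit, derived from the sample mean plus 3 SD, cut at about 45% in these data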
# IEC-6 cytotox cf = IEC-6 cytotoxicity, confirmation assay. shares compounds with IEC-6 cytotox. IEC-6 rat intestinal epithelial viability, luminescence. inhibition, % at 5 µM. actives 63% (n = 1,900);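 also: 0% = vehicle and 100% = reference cytotoxic drug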
# Active calls of the source: *; . = no result shown. Rule as the data show it, unless noted: active = inhibition above about 22%; inactive = the rest.
SMILES,Ba/F3 V617F tox,IEC-6 cytotox,bCat nuc transl,MT stabilize HCS,BaF3 tox,APP transl inh,IEC-6 cytotox cf
COc1cc(Nc2c3c(nc4ccccc24)CCC3)cc(OC)c1OC,.,85*,.,.,.,.,58*
O=C(CSc1cn[nH]n1)Nc1ccccc1C(F)(F)F,.,3,.,.,.,.,.
Cc1ccc(N(C)S(=O)(=O)c2cc(-c3cnc(C4CC4)o3)ccc2C)cc1,.,3,.,.,.,.,.
COc1ccccc1CN1CN(S(=O)(=O)c2ccccc2)c2nc3ccccc3nc21,4,5,3,.,-2,.,.
O=C1C2C3C=CC(C3)C2C(=O)N1CCCCCCN1C(=O)C2C3C=CC(C3)C2C1=O (stereo not given),0,-4,-2,2,7,12,.
Cc1cccc(NC(=O)c2ccc(N3C(=O)C4C5C=CC(C6CC56)C4C3=O)cc2)c1 (stereo not given),.,23*,.,.,.,.,12
CC[n+]1ccc(/C=C/c2ccc(N(C)C)cc2)c2ccccc21,101*,48*,0,32,101*,10,74*
O=C(Oc1ccc(Br)cc1C(=S)N1CCCC1)c1ccccc1Cl,1,3,0,1,7,-8,.
CN1C(=O)c2ccc(C(=O)Nc3ccccc3O)cc2C1=O,.,-5,.,.,.,.,.
COc1ccc(S(=O)(=O)Nc2ccccn2)cc1,.,-5,.,.,.,.,.
CC1CCCCC1NC(=O)NC(=O)CCl (stereo not given),19,-9,.,4,-4,-16,.
COC(=O)c1ccc(-c2nc3ccccc3o2)cc1,.,.,2,.,.,.,.
CN1CCN(S(=O)(=O)c2ccc(N3CCc4ccccc4C3)nc2)CC1,1,-3,3,1,-2,14,.
CC[n+]1c(/C=C/c2ccc(N(C)C)cc2)ccc2ccccc21,101*,48*,0,21,95*,-2,76*
Cc1nnc(N/N=C\c2ccc(-c3ccccc3[N+](=O)[O-])o2)n1N,2,58*,-4,4,11,0,-5
O=C(COc1ccc([N+](=O)[O-])cc1)Nc1ccc(C(=O)NCc2cccnc2)cc1,10,30*,.,1,1,-9,-6
COc1cccc(-c2cc3nc(-c4ccccc4)cc(=O)n3[nH]2)c1,.,78*,.,.,.,.,53*
Cc1ccc(S(=O)(=O)Nc2cccc3cccnc23)cc1,0,32*,.,2,4,29,100*
COc1cc2c(c(OC)c1OC)-c1ccc(NC(=O)c3ccccc3)c(=O)cc1[C@@H](NC(C)=O)CC2,.,87*,.,.,.,.,49*
COc1cc(NC(=O)c2noc(C)c2[N+](=O)[O-])c(OC)cc1Cl,.,64*,.,.,.,.,17
COc1ccc(OC)c(Nc2c3ccccc3nc3ccccc23)c1,.,46*,.,.,.,.,13
COc1ccccc1OCCNC(=O)c1cccc(S(=O)(=O)N2CC(C)OC(C)C2)c1 (stereo not given),.,-4,.,.,.,.,.
COc1ccc(CCNc2cc(C)[nH]c(=O)c2)cc1OC,.,-9,.,.,.,.,.
CC(C)N1C(=O)N(c2cccc(Cl)c2)C(C)(O)CC1(C)C (stereo not given),.,-6,.,.,.,.,.
COCCN1C(=O)C(=O)/C(=C(/O)c2ccc(S(=O)(=O)N3CCCCC3)cc2)C1c1ccc(O)c(OC)c1 (stereo not given),.,-12,.,.,.,.,.
SMILES,Ba/F3 V617F tox,IEC-6 cytotox,bCat nuc transl,MT stabilize HCS,BaF3 tox,APP transl inh,IEC-6 cytotox cf
COc1ccc(S(=O)(=O)NCc2ccccn2)cc1NC(=O)c1ccccc1F,.,76*,.,.,.,.,52*
NNC(=O)c1[nH]c2ccccc2c1-c1ccccc1,.,95*,.,.,.,.,11
O=C(Cc1ccc(Br)cc1)NCc1ccccc1,.,60*,.,.,.,.,45*
COc1ccc2c(c1)C(=O)C(=O)N2CC1COc2ccccc2O1 (stereo not given),.,83*,.,.,.,.,9
Cc1ccc(S(=O)(=O)Nc2c(C)nc3nc(C)[nH]n3c2=O)c(C)c1,.,-1,.,.,.,.,.
Clc1ccc(CSc2nncn2-c2ccc3c(c2)OCCO3)cc1,6,32*,26,.,2,.,31*
Oc1ccc(-c2cnc(-c3ccc(O)cc3)nc2)cc1,.,41*,.,.,.,.,14
O=C(NCc1cccc(Cl)c1)c1cc(COc2ccc3ncccc3c2)on1,2,5,0,2,4,3,.
CCn1c(SCC(=O)N2CCc3ccccc3C2)nc2c1c(=O)n(C)c(=O)n2C,-3,-12,0,4,5,4,.
Cc1cccc2c(C(=O)N3CCN(c4ccccc4)CC3)cc(-c3ccncc3)nc12,.,71*,.,.,.,.,53*
C/C(=N\NC(=O)c1c(Cl)c(C)nn1C)c1ccc(NC(=O)C2CCC2)cc1,.,73*,.,.,.,.,52*
O=C(Nc1ccncc1)C1CCCN(S(=O)(=O)c2cccc3cccnc23)C1 (stereo not given),85*,56*,88*,22*,70*,76*,46*
CCn1ncc(Br)c1C(=O)Nc1ccc(F)cc1F,3,8,2,2,7,5,.
COc1ccccc1Nc1c2c(nc3ccc(N)cc13)CCCC2,2,2,1,.,-4,.,.
CCOC(=O)CSC1=C(C#N)C(c2ccc(C)o2)CC(=O)N1 (stereo not given),74*,83*,38,10,79*,95*,59*
Cc1ccc(C)c(CN2CCSCC2)c1,.,-1,.,.,.,.,.
Cc1ccc(-n2c(Cl)c(Cl)nc(Cl)c2=O)cc1,96*,41*,0,3,58*,97*,40*
Cc1[nH]n2c(=O)cc(C(C)(C)C)nc2c1-c1ccccc1,9,34*,1,4,13,14,35*
C=CCn1c(SCC(=O)NC(=O)c2cccn2C)nc2ccccc2c1=O,-2,0,1,3,3,1,.
Cc1ccc(N2CC(C(=O)Nc3ccccc3N3CCCC3)CC2=O)cc1 (stereo not given),.,-4,.,.,.,.,.
CCOc1ccc(C(=O)N/N=C(\c2ccccc2)c2ccccn2)cc1,86*,26*,2,2,80*,72*,68*
COCc1cc(C)nc(OCC(=O)N/N=C/c2ccc(O)cc2)c1C#N,5,9,.,3,7,-8,.
CCCOc1ccc(C(=O)Nc2nc(C)c(Cc3ccc4c(c3)OCO4)s2)cc1,2,5,2,13,3,-3,.
CCOC(=O)C1=C(c2ccccc2)N=C2SCC(=O)N2C1c1ccc(OC)c(OC)c1 (stereo not given),-4,3,-4,2,0,-6,.
CCOc1ccccc1N1CC(O)=C(c2nc3ccccc3s2)C1=N,83*,56*,10,28*,77*,92*,60*
CC(=O)N1CCc2c(sc(NC(=O)c3ccc([N+](=O)[O-])o3)c2C#N)C1,17,61*,7,74,32*,62*,63*
COc1ccccc1NC(=S)N(Cc1ccco1)Cc1cc2ccc(C)c(C)c2[nH]c1=O,71*,78*,.,10,81*,.,54*
O=C(Nc1ccc2cn[nH]c2c1)c1c(Cl)cccc1Cl,4,0,0,4,8,-12,.
CCSc1nnc([C@H](Cc2ccccc2)NC(=O)OC(C)(C)C)o1,0,-3,0,2,6,14,.

# High-throughput results from PubChem.
